Columns and labels:
[1] = Stability in human serum assessed as compound remaining incubated for 1 hr; type: ADME, cell-free; conditions: read-out: Stabilty
[2] = system: A549; assay: Antitumor activity in human A549 cells xenografted in NU/J mouse assessed as reduction in tumor volume at 10 mg/kg, ip administered for 10 weeks and measured for every 7 day relative to control; type: functional; parameters: scale not given: the % may be the effect or the level left
[3] = system: NCI-H1299; assay: Antiproliferative activity against human NCI-H1299 cells assessed as reduction in cell viability at 30 uM incubated for 48 hrs by MTT assay relative to control; type: functional
Method in brief: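 H1299 cells seeded at 5,000 per well, exposed in hexads to compound at 30 µM or DMSO (<0.5% v/v) for 48 h. MTT then added for 4 h and absorbance read at 570 nm. Conditions run in triplicate, quadruplicate or hexad, experiment repeated at least once; mean ± standard deviation.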

[4] = Inhibition of glucose uptake in human NCI-H1299 cells at 30 uM incubated for 10 mins followed by […][3H]2-deoxyglucose and glucose addition and measured after 30 mins by scintillation counting method relative to control; type: functional; conditions: NCI-H1299, 10 min
Method in brief: (§1)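 H1299 cells held 2 h in serum-free medium, then 30 min in KRP buffer. Treated ±30 µM compound for 10 min, then 37 MBq/L [3H]2-deoxyglucose plus 1 mmol/L glucose in KRP for 30 min uptake. Washed twice with ice-cold PBS, lysed in NaOH, radioactivity by scintillation counting. Replicates triplicate to hexad, repeated at least once; mean ± standard deviation.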

[5] = Stability in human serum assessed as reduction in A549 cell viability at 30 uM measured upto 12 hrs by resazurin assay; type: cell-free
Method in brief: (§2)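 Compound at 30 µM preincubated at 37 °C in DMEM with 10% FBS and 1% Pen/Strep for 0, 1, 2, 4, 6, 9, 12, 24, 48 and 72 h. This medium then applied for 24 h to 5 x 10^3 A549 cells (grown overnight, washed twice with PBS). Resazurin added for 30 min, fluorescence Ex 560/Em 590, normalized to DMSO mock.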

[6] = Stability in human serum assessed as reduction in A549 cell viability at 30 uM measured upto 72 hrs by resazurin assay; type: cell-free; method in brief: as §2
[7] = system: NCI-H1299; assay: Antiproliferative activity against human NCI-H1299 cells assessed as reduction in cell viability incubated for 48 hrs by MTT assay; type: functional, cell-based; conditions: NCI-H1299, 48 h
[8] = Inhibition of glucose uptake in human NCI-H1299 cells incubated for 10 mins followed by […][3H]2-deoxyglucose and glucose addition and measured after 30 mins by scintillation counting method; type: functional, cell-based; method in brief: as §1

| SMILES | inhibition at 30 µM [3] | inhibition at 30 µM [4] | also measured |
| --- | --- | --- | --- |
| O=C(Oc1cccc(F)c1OC(=O)c1cccc(O)c1)c1cccc(O)c1 | 56.9% | 92.8% | remaining at 1 h [1]: 25%; Activity [2]: 70%; Stabilty [5]: Unstable |
| Oc1ccc(Cl)c(CNc2ccc(Cl)cc2NCc2cc(O)ccc2Cl)c1 | 70.8% | 80.7% |  |
| Oc1cccc(COc2ccc(Cl)cc2OCc2cccc(O)c2)c1 | 14.3% | 91.2% |  |
| O=C(Nc1ccc(Cl)cc1NC(=O)c1cccc(O)c1)c1cccc(O)c1 | 5.9% | 83.7% |  |
| Oc1cc(CNc2ccc(Cl)cc2NCc2ccc(Br)c(O)c2)ccc1Br | 74.1% | 69.1% |  |
| Cc1ccc(CNc2ccc(Cl)cc2NCc2ccc(C)c(O)c2)cc1O | 77.5% | 93.7% | Stabilty [6]: Stable; IC50 [7]: 7 µM; IC50 [8]: 1.9 µM |
| O=C(Nc1ccc(Cl)cc1NC(=O)c1cc(O)cc(Cl)c1)c1cc(O)cc(Cl)c1 | 61.3% | 60.6% |  |
| O=C(Nc1ccc(Cl)cc1NC(=O)c1ccc(F)c(O)c1)c1ccc(F)c(O)c1 | 25.7% | 47.8% |  |
| O=C(Nc1ccc(Cl)cc1NC(=O)c1ccc(Cl)c(O)c1)c1ccc(Cl)c(O)c1 | 19% | 85.2% |  |
| Oc1cccc(CNc2ccc(F)cc2NCc2cccc(O)c2)c1 | 37.7% | 39.2% |  |
| O=C(Oc1cccc(O)c1)c1cccc(F)c1C(=O)Oc1cccc(O)c1 | 15.3% | 78.2% |  |
| O=C(Nc1cccc(F)c1NC(=O)c1cccc(O)c1)c1cccc(O)c1 | 33.4% | 20% |  |
| Oc1cccc(OCc2cccc(F)c2COc2cccc(O)c2)c1 | -1.4% | 89.5% |  |
| O=C(Nc1ccc(Cl)cc1NC(=O)c1cc(O)ccc1Cl)c1cc(O)ccc1Cl | 45.3% | 89.9% |  |
| Oc1cccc(SCc2cccc(F)c2CSc2cccc(O)c2)c1 | -2% | 98.1% |  |
| [O-][S+](Cc1cccc(F)c1C[S+]([O-])c1cccc(O)c1)c1cccc(O)c1 (configuration not stated) | 0.2% | 17.2% |  |
| Cc1ccc(O)cc1C(=O)Nc1ccc(Cl)cc1NC(=O)c1cc(O)ccc1C | 21% | 21% |  |

| SMILES | inhibition at 30 µM [3] | inhibition at 30 µM [4] | also measured |
| --- | --- | --- | --- |
| Oc1cc(Cl)cc(CNc2ccc(Cl)cc2NCc2cc(O)cc(Cl)c2)c1 | 47.6% | 81.7% |  |
| Oc1cccc(CCc2cccc(F)c2CCc2cccc(O)c2)c1 | -22.7% | 60.7% |  |
| Cc1cc(O)cc(C(=O)Nc2ccc(Cl)cc2NC(=O)c2cc(C)cc(O)c2)c1 | 84.7% | 61.4% |  |
| Oc1cc(CNc2ccc(Cl)cc2NCc2ccc(F)c(O)c2)ccc1F | 22.1% | 24.1% |  |
| Cc1cc(O)cc(CNc2ccc(Cl)cc2NCc2cc(C)cc(O)c2)c1 | 60.4% | 75% |  |
| COc1ccc(CNc2ccc(Cl)cc2NCc2ccc(OC)c(O)c2)cc1O | 22% | 42.2% |  |
| Cc1ccc(C(=O)Nc2ccc(Cl)cc2NC(=O)c2ccc(C)c(O)c2)cc1O | 55% | 84.8% |  |
| Oc1cccc(COc2cccc(F)c2OCc2cccc(O)c2)c1 | 10.6% | 92.6% |  |
| Oc1cccc(CNc2cccc(F)c2NCc2cccc(O)c2)c1 | 5% | 54.8% |  |
| O=S(=O)(Cc1cccc(F)c1CS(=O)(=O)c1cccc(O)c1)c1cccc(O)c1 | 11.8% | 61.4% |  |
| Oc1cccc(CNc2ccc(Cl)cc2NCc2cccc(O)c2)c1 | 56.6% | 52.2% |  |
| O=C(Nc1ccc(Cl)cc1NC(=O)c1ccc(Br)c(O)c1)c1ccc(Br)c(O)c1 | 54.6% | 97.3% |  |
| Oc1cc(CNc2ccc(Cl)cc2NCc2ccc(Cl)c(O)c2)ccc1Cl | 70.9% | 52.4% |  |
| COc1ccc(C(=O)Nc2ccc(Cl)cc2NC(=O)c2ccc(OC)c(O)c2)cc1O | 26% | 39.5% |  |
| Cc1ccc(O)cc1CNc1ccc(Cl)cc1NCc1cc(O)ccc1C | 46.3% | 82.9% |  |
| O=C(Nc1ccc(F)cc1NC(=O)c1cccc(O)c1)c1cccc(O)c1 | 5.7% | 89.7% |  |
